Measured values from ChEMBL document CHEMBL4359864, “The synthesis and in vitro biological evaluation of novel fluorinated tetrahydrobenzo[j]phenanthridine-7,12-diones against Mycobacterium tuberculosis” (Eur J Med Chem, 2019).

How the values were obtained:
Klebsiella pneumoniae = experiment: Antibacterial activity against Klebsiella pneumoniae ATCC 13883 incubated for 24 hrs by resazurin dye based fluorimetric assay; assay type: functional, organism-based; conditions: ATCC 13883, 24 h
In short: (§1)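 Resazurin microtiter assay: compounds from 10 mM DMSO stock, twofold serial dilutions from 64 µM final in growth medium, in triplicate. Inoculum from frozen glycerol stocks. Exposure 24 h, or 7 days for Mtb H37Ra (7H9 + 0.5% glycerol + 10% OADC). Then 0.01% resazurin was added and plates were incubated at 37°C until pink. Fluorescence read at ex 550/em 590 nm; mean of triplicates.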

[1] = Antimycobacterial activity against Mycobacterium avium subsp. avium ATCC 25291 by resazurin dye based fluorimetric assay; assay type: functional
In short: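 Resazurin microtiter method as for the bacterial panel. Mycobacteria grown in 7H9 with 10% OADC and 0.5% glycerol; for BCG, 0.05% Tween 80 replaced the glycerol. Cultures were sonicated and needle-passed to single cells. Incubation at 37°C, or 32°C for M. marinum. Fluorescence read at ex 550/em 590 nm; mean of triplicates.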

[2] = system: Mycobacterium tuberculosis; experiment: Induction of ROS generation in Mycobacterium tuberculosis H37Ra ATCC 25177 assessed as increase in superoxide radicals incubated with CMH probe for 50 mins followed by compound addition and measured for 3 to 48 hrs by EPR analysis; assay type: functional
In short: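 Mtb H37Ra cultures were exposed to compound, rifampicin or moxifloxacin (2 x MIC), alongside untreated controls. Samples were measured by EPR at 3, 6, 24 and 48 h. Spectra were simulated and double-integrated (aN = 1.58 mT) and converted to absolute CMH radical concentration by calibration. Mean of at least three replicates ± SD; two-way ANOVA with Tukey test.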

UGT [3] = molecular target: T1, UGT (Homo sapiens, UniProt O60656+O75310+O75795+P06133+P0DTE4+P0DTE5+P16662+P19224+P22309+P22310+P35503+P35504+P36537+P54855+Q6UWM9+Q9BY64+Q9HAW7+Q9HAW8+Q9HAW9); experiment: Microsomal stability in human liver microsomes assessed as UGT-mediated metabolism by measuring compound remaining at 5 uM and measured for 60 mins in presence of UDPGA by UPLC-MS/MS analysis (reference value: 100%); assay type: ADME; conditions: read-out: Stability
In short: (§2)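 Compound at 5 µM with 0.5 mg/mL liver microsomes in PBS. Phase I was started with 1 mM NADPH; phase II used 2 mM UDPGA. Diclofenac served as reference. Samples taken at 0, 15, 30 and 60 min were quenched in ice-cold acetonitrile, centrifuged at 4°C and analysed by LC-MS. Mean of at least two replicates ± SD.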

[4] = Genotoxicity in Salmonella typhimurium TA104 harboring with pr1 assessed as S/N ratio at 1 to 100 uM measured for 4 hrs with 5 mins interval by luminescence based assay; assay type: toxicity; conditions: salmonella enterica subsp. enterica serovar typhimurium
In short: (§3)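 VITOTOX test. Genox (recN2-4) and Cytox (pr1) S. typhimurium TA104 strains were diluted 250-fold and grown in 869 medium for 16 h at 36°C with shaking, then diluted 10-fold and grown 1 h more. Compounds tested at 1, 10 and 100 µM, with or without rat liver S9-mix. Luminescence read for 4 h at 5-min intervals. S/N thresholds: Genox >1.5 genotoxic; Cytox <0.8 toxic, >1.5 luminescence artefact.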

Streptococcus pneumoniae = experiment: Antibacterial activity against Streptococcus pneumoniae ATCC BAA-334 incubated for 24 hrs by resazurin dye based fluorimetric assay; assay type: functional, organism-based; conditions: ATCC BAA-334, 24 h; in short: as §1
Staphylococcus aureus = experiment: Antibacterial activity against Staphylococcus aureus ATCC 6538 incubated for 24 hrs by resazurin dye based fluorimetric assay; assay type: functional, organism-based; conditions: ATCC 6538, 24 h; in short: as §1
Enterococcus faecium = experiment: Antibacterial activity against Enterococcus faecium ATCC 19434 incubated for 24 hrs by resazurin dye based fluorimetric assay; assay type: functional, organism-based; conditions: ATCC 19434, 24 h; in short: as §1
UGT [5] = molecular target: T1, UGT; experiment: Microsomal stability in human liver microsomes assessed as UGT-mediated metabolism by measuring compound remaining at 5 uM and measured for 15 mins in presence of UDPGA by UPLC-MS/MS analysis (reference value: 100%); assay type: ADME; conditions: read-out: Stability; in short: as §2
[6] = Genotoxicity in Salmonella typhimurium TA104 harboring with pr1 assessed as S/N ratio at 1 to 100 uM measured for 4 hrs with 5 mins interval in presence of rat liver S9 fraction by luminescence based assay; assay type: toxicity, subcellular; conditions: salmonella enterica subsp. enterica serovar typhimurium, s9, 4 h; in short: as §3
CYP450 = CYP450 (Homo sapiens, UniProt P04798+P05177+P05181+P08684+P10632+P10635+P11509+P11712+P13584+P20813+P20815+P20853+P24462+P24903+P33260+P33261+P51589+P78329+P98187+Q02928+Q08477+Q16678+Q16696+Q5TCH4+Q6VVX0+Q7Z449+Q8TAV3+Q96SQ9+Q9HB55); experiment: Microsomal stability in human liver microsomes assessed as CYP450-mediated metabolism by measuring compound remaining at 5 uM and measured for 15 mins in presence of NADPH by UPLC-MS/MS analysis (reference value: 100%); assay type: ADME; conditions: read-out: Stability; in short: as §2
UGT [7] = molecular target: T1, UGT; experiment: Microsomal stability in human liver microsomes assessed as UGT-mediated metabolism by measuring compound remaining at 5 uM and measured for 30 mins in presence of UDPGA by UPLC-MS/MS analysis (reference value: 100%); assay type: ADME; conditions: read-out: Stability; in short: as §2
Escherichia coli = experiment: Antibacterial activity against Escherichia coli ATCC 8739 incubated for 24 hrs by resazurin dye based fluorimetric assay; assay type: functional, organism-based; conditions: ATCC 8739, ATCC 8739, 24 h; in short: as §1

SMILES | IC50 (Klebsiella pneumoniae) | IC50 [1] | fold change (FC) [2] | remaining at 1 h, 5 µM (UGT [3]) | Ratio [4] | IC50 (Streptococcus pneumoniae) | IC50 (Staphylococcus aureus) | IC50 (Enterococcus faecium) | remaining at 0.25 h, 5 µM (UGT [5]) | Ratio [6] | remaining at 0.25 h, 5 µM (CYP450) | remaining at 0.5 h, 5 µM (UGT [7]) | IC50 (Escherichia coli)
O=C1C2=C(C(=O)c3c1cnc1c(F)cccc31)C1CCC2C1 (stereo not given) | > 64 µM | 0.1 µM | 2.85 | 65% | >= 0.8 | 32 to 64 µM | > 32 µM | > 64 µM | 78% | >= 0.8 | 100% | 71% | > 64 µM
O=C1C2=C(C(=O)c3c1cnc1ccccc31)C1CCC2C1 (stereo not given) | > 64 µM | 0.12 µM | – | 68% | >= 0.8 | 32 to 64 µM | 32 to 64 µM | 32 to 64 µM | 83% | >= 0.8 | 100% | 76% | > 64 µM
